Experiments:
T. brucei (STIB795) = assay: In vivo antitrypanosomal activity, T. b. brucei STIB795-Luc mouse model; design: species or system mice; conditions: 4 consecutive days
Outline: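 Groups of four female NMRI mice were infected ip with 1 × 10⁴ bloodstream-form T. b. brucei STIB795-Luc. Test compound was given ip in water plus 10% DMSO from 3 days post-infection, with an untreated control group. Parasitemia was tracked by live imaging, and moribund mice were euthanized.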

human cathepsin L = human cathepsin L (Homo sapiens, UniProt P07711); assay: Human cathepsin L inhibition; format: biochemical; conditions: from 0.1 μM to 125 μM; 1 hour pre-incubation
Outline: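 Human liver-derived cathepsin L (0.58 nM) in 400 mM sodium acetate pH 5.5 with 8 mM DTT, 4 mM EDTA and 0.01% Triton X-100. Pre-incubated 1 h with test compound, then Z-Phe-Arg-AMC (20 μM, concentration as added) in sodium acetate buffer. Substrate cleavage was followed as fluorescence rate (RFU/sec) at 25 °C, λex 355/λem 460 nm.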

[1] = target: T. brucei cathepsin L (rhodesain) (Trypanosoma brucei rhodesiense, UniProt Q95PM0); assay: Rhodesain inhibition assay; format: biochemical; conditions: 1 hour pre-incubation
Outline: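 Rhodesain was expressed in Pichia pastoris and used at 0.8 nM final in 50 mM sodium acetate pH 5.5 with 2 mM DTT and 0.01% Triton X-100. It was pre-incubated 1 h with test compound (20 μM final), then Z-Phe-Arg-AMC (10 μM) was added. Cleavage rate (RFU/sec) was read at 25 °C, λex 355/λem 460 nm. E-64 (10 μM) served as positive control.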

Chain of human cathepsin L (P07711 114-333): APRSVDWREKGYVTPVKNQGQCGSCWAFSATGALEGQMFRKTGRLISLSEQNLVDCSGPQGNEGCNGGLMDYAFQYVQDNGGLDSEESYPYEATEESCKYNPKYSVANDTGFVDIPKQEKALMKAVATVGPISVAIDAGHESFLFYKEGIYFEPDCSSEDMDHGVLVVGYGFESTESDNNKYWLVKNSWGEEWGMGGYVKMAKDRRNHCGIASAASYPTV

O=C(Cc1ccc(OC/C=C/S(=O)(=O)c2ccccc2)cc1)Nc1cccc2cccnc12 [Compound 9] was tested, and the “parasites in infected mice 24 hours posttreatment” value (T. brucei (STIB795); 50 mg/kg/day intraperitoneally) was “positive for parasites” and the “parasites in infected mice 24 hours posttreatment” value (T. brucei (STIB795); 100 mg/kg/day intraperitoneally) was “positive for parasites”.
In the case of O=C(N[C@H](/C=C/S(=O)(=O)c1ccccc1)CCc1ccccc1)c1cccc2cccnc12 [Compound 27], the “inhibitory activity against human cathepsin L” value (human cathepsin L) is reported as “inactive” and the “inhibition of rhodesain at 20 μM” value [1] is reported as “completely inactivate”.
